In ChEMBL document CHEMBL1154766, “Synthesis and biological evaluation of new podophyllic aldehyde derivatives with cytotoxic and apoptosis-inducing activities” (2010) one finds GI50 and Activity data, which are given here for five molecules.

Experiment [1] concerns A549. Briefly: Cytotoxicity against human A549 cells after 72 hrs by SRB assay. It counts as functional. To be noted: A549, 72 h. Put shortly:
(§1)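 SRB growth assay: 5 × 10³ cells/well in RPMI, attached 18 h drug-free, then compound added in DMSO/H₂O 3:7 for 72 h. Fixed with cold 50% TCA 60 min at 4 °C, stained 0.4% SRB in 1% acetic acid 10 min, bound dye solubilized in Tris, OD 490 nm. GI50 from 100[(T−T0)/(C−T0)] = 50; mean of triplicates.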
On the technique in general: The SRB assay estimates cell density from bound dye.

The test system of experiment [2] is HT-29. As to the kind of experiment: Cell cycle arrest in human HT-29 cells assessed as accumulation at G0/G1 phase at 1 uM after 48 hrs by flow cytometry. It counts as functional. Put shortly: (§2)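 HT-29 cells incubated at 1 μM for 24, 48 or 72 h alongside untreated controls. (3-5) × 10⁵ cells fixed overnight in 70% ethanol at 4 °C, PBS-washed three times, then treated 1 h at room temperature with 1 mg/mL RNase A and 20 μg/mL propidium iodide. DNA content read by flow cytometry; apoptosis taken as % cells in sub-G1 peak. Representative of three independent experiments.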
On the technique in general: In flow cytometry, cells or beads pass a laser one at a time.

Experiment [3] concerns MDA-MB-231. As to the kind of experiment: Cytotoxicity against human MDA-MB-231 cells after 72 hrs by SRB assay. It counts as functional. To be noted: MDA-MB-231, 72 h. Put shortly: as §1
Experiment [4] has as its system HT-29. As to the kind of experiment: Induction of apoptosis in human HT-29 cells assessed as accumulation at subG1 phase at 1 uM after 72 hrs by flow cytometry. It counts as functional. Put shortly:
as §2

In experiment [5] the test system is HT-29. As to the kind of experiment: Cell cycle arrest in human HT-29 cells assessed as accumulation at S phase at 1 uM after 24 hrs by flow cytometry. It counts as functional. Put shortly: as §2
Experiment [6] has as its system HT-29. Briefly: Induction of apoptosis in human HT-29 cells assessed as accumulation at subG1 phase at 1 uM after 48 hrs by flow cytometry. It counts as functional. Put shortly:
as §2

Experiment [7] relates to HT-29. As to the kind of experiment: Cell cycle arrest in human HT-29 cells assessed as accumulation at S phase at 1 uM after 48 hrs by flow cytometry. It counts as functional. Put shortly:
as §2

In experiment [8] the test system is HT-29. As to the kind of experiment: Cell cycle arrest in human HT-29 cells assessed as accumulation at G2/M phase at 1 uM after 48 hrs by flow cytometry. It counts as functional. Put shortly: as §2
Experiment [9] concerns HT-29. As to the kind of experiment: Cell cycle arrest in human HT-29 cells assessed as accumulation at G2/M phase at 1 uM after 24 hrs by flow cytometry. It counts as functional. Put shortly: as §2
Experiment [10] relates to HT-29. As to the kind of experiment: Induction of microtubule disruption in human HT-29 cells at 1 uM after 24 hrs. It counts as cell-based. Put shortly:
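HT-29 cells on poly-L-lysine coverslips exposed to 1 μM for 24 h, washed in HPEM (pH 6.6), fixed with 4% paraformaldehyde 15 min, permeabilized with 0.5% Triton X-100. Anti-α-tubulin mouse monoclonal (1:150, 1 h) then CY3 anti-mouse IgG (1 h, 4 °C); nuclei DAPI-stained; imaged by confocal microscopy. Representative of at least three experiments.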

For experiment [11], the system named is HT-29. As to the kind of experiment: Cell cycle arrest in human HT-29 cells assessed as accumulation at S phase at 1 uM after 72 hrs by flow cytometry. It counts as functional. Put shortly: as §2
For experiment [12], the system named is HT-29. Briefly: Cytotoxicity against human HT-29 cells after 72 hrs by SRB assay. It counts as functional. To be noted: HT-29, 72 h. Put shortly:
as §1

Experiment [13] deals with HT-29. Briefly: Cell cycle arrest in human HT-29 cells assessed as accumulation at G0/G1 phase at 1 uM after 24 hrs by flow cytometry. It counts as functional. Put shortly:
as §2

The test system of experiment [14] is HT-29. As to the kind of experiment: Induction of apoptosis in human HT-29 cells assessed as accumulation at subG1 phase at 1 uM after 24 hrs by flow cytometry. It counts as functional. Put shortly:
as §2

Experiment [15] deals with HT-29. Briefly: Cell cycle arrest in human HT-29 cells assessed as accumulation at G0/G1 phase at 1 uM after 72 hrs by flow cytometry. It counts as functional. Put shortly:
as §2

The test system of experiment [16] is HT-29. Briefly: Cell cycle arrest in human HT-29 cells assessed as accumulation at G2/M phase at 1 uM after 72 hrs by flow cytometry. It counts as functional. Put shortly:
as §2

Calls of active or inactive are those of the source. The rule behind the calls is not given here.

The term GI50 denotes the concentration giving 50% growth inhibition. Higher therefore signals less potent growth inhibition. `CCNC(=O)[C@@H]1C(C=O)=Cc2cc3c(cc2[C@H]1c1cc(OC)c(OC)c(OC)c1)OCO3`: the 50% growth inhibitory concentration (GI50) in [1] is 4500 nM; in [3], 7100 nM; in experiment [12], 8000 nM. The Activity was 33% in experiment [2]; 93.8% in experiment [4]; 9.8% in experiment [5]; 61.7% in experiment [6]; 3% in experiment [7]; 2.3% in experiment [8]. Also, the Activity in experiment [9] was found to be 13.5%; in [11] it was 0.5%; in experiment [13], 51.7%; in [14], 25%; in [15] it was 5.3%; in experiment [16], 0.4%. In addition, the outcome in experiment [10] was inactive.

Turning to `COc1cc(COC(=O)[C@@H]2C(C=O)=Cc3cc4c(cc3[C@H]2c2cc(OC)c(OC)c(OC)c2)OCO4)cc(OC)c1OC`, the GI50 worked out at 34 nM in [1], 42 nM in experiment [3] and 20 nM in experiment [12]. Moreover, the Activity in experiment [2] is reported as 6.8%; in [4] it was 32.3%; in [5] it was 1.1%; in experiment [6], 8.6%; in [7], 5.1%; in [8], 79.5%. Further, the Activity is on record as 97.5% in experiment [9]; 12.9% in experiment [11]; 0.9% in experiment [13]; 0.5% in experiment [14]; 18.3% in [15]; 36.5% in experiment [16]. Further, in experiment [10], the result was Active.

Regarding `COc1ccc(NC(=O)[C@@H]2C(C=O)=Cc3cc4c(cc3[C@H]2c2cc(OC)c(OC)c(OC)c2)OCO4)cc1`, the GI50 in experiment [1] was 1200 nM; in experiment [3], 4600 nM; in experiment [12], 800 nM. In addition, the Activity came out at 50.4% in experiment [2]; 52.6% in experiment [4]; 13.2% in experiment [5]; 45.2% in experiment [6]; 1.8% in experiment [7]; 2.6% in [8]. Also, the Activity is recorded as 25.2% in experiment [9]; 8.4% in experiment [11]; 48% in experiment [13]; 13.6% in experiment [14]; 36.4% in [15]; 2.6% in experiment [16]. For the same molecule, in experiment [10], the outcome was inactive.

For `COc1cc([C@@H]2c3cc4c(cc3C=C(C=O)[C@H]2C(=O)OCCCBr)OCO4)cc(OC)c1OC`, the GI50 in experiment [1] was 130 nM; in experiment [3], 170 nM; in experiment [12], 140 nM. The Activity in experiment [2] is 38.9%; in [4], 67.7%; in experiment [5], 9.7%; in experiment [6], 34.6%; in experiment [7] it was 8.4%; in [8], 18.1%. Further, the Activity stood at 14.2% in [9]; 0.3% in experiment [11]; 46.9% in experiment [13]; 29.2% in experiment [14]; 31.6% in [15]; 0.4% in [16]. Further, the result in experiment [10] was inactive.

Take `CCCCCCCOC(=O)[C@@H]1C(C=O)=Cc2cc3c(cc2[C@H]1c1cc(OC)c(OC)c(OC)c1)OCO3`: the GI50 in [1] came out at 1000 nM; in experiment [3] it was 2500 nM; in experiment [12], 1000 nM. Further, the Activity in [2] is recorded as 25.3%; in [4], 82.3%; in experiment [5], 42.6%; in experiment [6], 29.2%; in experiment [7], 29.6%; in [8], 15.9%. Also, the Activity in experiment [9] is reported as 23.2%; in [11], 0.4%; in [13], 14.6%; in [14], 19.6%; in experiment [15], 16.7%; in experiment [16], 0.6%. Also, in experiment [10], the outcome was inactive.
